Sampled rows, rich in hits. Any-hit rate of the full collection: about 4.2%.
CHO parental Ca: counter-screen for OX1R antagonists: effect in parental CHO cells; hit rate 0.63% among 330,000; inhibition, % at 5.6 µM; AID 463079; parental CHO-K1, ATP-induced calcium, Fluo-8 fluorescence;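 active = inhibition above that plate's mean sample inhibition plus 3 SD, cut at about 26% in these data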
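Assay system: untransfected parental CHO cell line. Also added: ATP agonist challenge. Dosing: one dose, 5.6 µM nominal. Measured by: Fluo-8 fluorescence. Read-out: % inhibition. Benchmarks: ATP wells versus no-ATP DMSO wells. Repeats: no replicates.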
GalR3 antagonist: human GalR3 antagonism; HEK293 GalR3-CNG cAMP membrane potential fluorescence; galR3 body fused to GalR1 C-terminus; inhibition, % at 3 µM; hit rate 0.44% among 360,000;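 active = inhibition above the screen-wide average plus 3 SD, cut at about 13% in these data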;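 note: forskolin and galanin both at EC90 stimulate the cells; cAMP rise reported by CNG channel membrane potential dye signal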
Target sequence (O60755 1-299 limits assumed): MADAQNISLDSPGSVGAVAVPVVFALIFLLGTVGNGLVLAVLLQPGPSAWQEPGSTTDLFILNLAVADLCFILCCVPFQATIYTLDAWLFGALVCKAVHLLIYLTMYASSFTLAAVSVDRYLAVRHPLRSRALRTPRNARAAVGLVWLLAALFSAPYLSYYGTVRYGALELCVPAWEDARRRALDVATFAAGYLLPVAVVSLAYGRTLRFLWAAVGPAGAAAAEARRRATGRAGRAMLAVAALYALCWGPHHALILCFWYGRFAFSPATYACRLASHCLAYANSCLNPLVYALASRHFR
TAAR1 agonist: agonists of human TAAR1; Q96RJ0; AID 624467; CHO RD-HGA16 TAAR1, Fluo-8 calcium fluorescence; vehicle wells 0%, saturating PEA agonist 100%; activation, % at 3 µM; hit rate 0.99% among 360,000;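 active = activation above the mean activation of all test compounds in the run plus 3 SD, cut at about 38% in these data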
Target sequence (Q96RJ0 whole entry, looked up): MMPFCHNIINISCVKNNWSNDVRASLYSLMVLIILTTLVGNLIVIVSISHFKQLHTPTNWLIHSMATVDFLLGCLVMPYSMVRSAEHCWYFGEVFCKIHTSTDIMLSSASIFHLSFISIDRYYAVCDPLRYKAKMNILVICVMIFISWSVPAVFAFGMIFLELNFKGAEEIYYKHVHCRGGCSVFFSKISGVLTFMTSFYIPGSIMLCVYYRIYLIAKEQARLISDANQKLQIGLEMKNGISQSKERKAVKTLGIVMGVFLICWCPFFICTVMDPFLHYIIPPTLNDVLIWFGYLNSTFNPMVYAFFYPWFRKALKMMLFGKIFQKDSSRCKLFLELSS
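System: CHO-derived RD-HGA16 cells with stable Gα16 and human TAAR1. Times: 17-24 h plating, Fluo-8 75 min 37 °C, 30 min RT. Measured by: calcium-sensitive Fluo-8 signal, excitation 470-495, emission 515-575 nm. Read-out basis: % activation relative to PEA EC100 response. Control set: DMSO and PEA EC100. Repeats: no replicates (n 1).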
OX1R antag-1: human HCRTR1 antagonism; CHO/OX1R cells, Fluo-8 calcium fluorescence, orexin A; AID 434989; hit rate 0.43% among 330,000; inhibition, % at 5 µM; O43613;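 active = inhibition above its plate's threshold, mean inhibition of all tested compounds on the plate plus 3 SD, cut at about 37% in these data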
TAAR1 antag: human TAAR1 antagonism. CHO RD-HGA16 TAAR1, Fluo-8 calcium fluorescence, antagonist. hit rate 1.5% among 360,000. Q96RJ0. AID 624466. inhibition, % at 3 µM;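 active = inhibition above a per-plate cutoff, the mean inhibition of test compounds on that plate plus 3 SD, cut at about 49% in these data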
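Material: CHO RD-HGA16 cells bearing hTAAR1; compound dosing: one-point dosing, 3 µM nominal final; schedule: dye loading 75 min at 37 °C, then 30 min room temperature; measured by: calcium fluorescence with Fluo-8; control set: vehicle and agonist controls; replication: n of 1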
OX1R antag-2: OX1R (human) antagonism; O43613; OX1R-expressing cells, FRET antagonist read-out; inhibition, % at 6.6 µM; hit rate 1.8% among 330,000; in the data active = inhibition mostly above about 38%, no sharp cut-off; inactive = mostly below about 40%
A number is an active result; . = inactive; / = not tested or not shown.

SMILES	CHO parental Ca	GalR3 antagonist	TAAR1 agonist	OX1R antag-1	TAAR1 antag	OX1R antag-2
Cc1ccccc1-n1nnnc1SCc1cc(=O)n2ccsc2n1	.	.	.	.	.	.
Cc1ccc(C(=O)OCC(=O)N(Cc2ccccc2)C(C)C)cc1C	.	.	.	.	.	36
Cc1ccc(CN2C3=NC(=O)CN3c3ccccc32)cc1	.	.	.	.	.	.
CCCn1c(=O)c(C(=O)NCc2ccc3c(c2)OCO3)c(O)c2ccccc21	/	.	.	/	.	/
COc1ccccc1N1CCN(C(=O)C(C)NC(=O)c2cccc([N+](=O)[O-])c2)CC1 (configuration not stated)	.	.	.	.	.	.
Nc1nc(-c2cccnc2)nc2sc3c(c12)CCCC3	.	.	.	.	.	70
CCCc1cc(C(=O)O)c2ccccc2n1	.	/	/	.	/	.
CC1=C(C(=O)OC(C)C)C(c2ccco2)NC(=O)N1 (configuration not stated)	.	.	.	.	.	.
O=C1[C@H](Cc2ccccc2)NCCCC[C@@H](c2ccc(Cl)cc2)N1Cc1ccc(Cl)cc1	/	.	41	/	.	/
Cc1ccc2nc(N(CCCN(C)C)C(=O)c3ccc(S(=O)(=O)N4CCc5ccccc5C4)cc3)sc2c1	.	.	45	.	.	.
CN(C)NC(=O)c1ccc([N+](=O)[O-])s1	.	.	.	.	.	67
C=C(C)COc1ccc(-c2[nH]ncc2-c2ccc(OC)c(OC)c2)c(O)c1	.	.	.	.	49.5	.
Cc1ccc(S(=O)(=O)c2nc(S(C)(=O)=O)sc2N2CCN(C)CC2)cc1	.	.	.	.	.	.
CC1=NN(c2ccccc2)C(=O)/C1=C/C=C/C=C/N(C)C	.	.	.	.	.	73
O=C1OC(c2ccccc2)(c2ccccc2)c2ccsc21	/	.	.	/	.	/
CCOc1cc(CNCCO)cc(Br)c1OCc1ccc(Cl)cc1	.	.	40	.	.	.
Cc1cccc(NC(=O)N2CCCc3ccccc32)c1C	/	.	.	/	.	/
C=C(C)COc1ccc(-c2[nH]ncc2Oc2cccc(OC)c2)c(O)c1	74.5	.	.	.	.	.
CCSc1nnc(-c2cc(Br)ccc2N=Cc2c(C)[nH]n(-c3ccccc3)c2=O)c(=O)[nH]1	.	.	.	.	.	75
CCOc1ccc(C(Nc2ccc(C)cc2)P2(=O)OCCC(C)O2)cc1 (configuration not stated)	.	.	.	.	.	.
CC1CCN(C(=O)c2ccc([N+](=O)[O-])o2)CC1	.	.	.	.	.	44
C=CCN1CC(COc2ccc(OC)cc2)OCCS1(=O)=O (configuration not stated)	/	.	.	/	.	/
N=c1c(C(=O)NCc2ccco2)cc2c(=O)n3ccccc3nc2n1CC1CCCO1 (configuration not stated)	.	.	.	.	.	49.5
COC(=O)c1[nH]c2ccc(C)cc2c1NC(=O)CCN1CCN(Cc2ccc3c(c2)OCO3)CC1	.	.	.	.	.	.
O=C(Nc1ccc(F)cc1F)c1cc(-c2ccco2)on1	34.9	.	.	.	.	.
SMILES	CHO parental Ca	GalR3 antagonist	TAAR1 agonist	OX1R antag-1	TAAR1 antag	OX1R antag-2
CC1=C/C(=C(/c2cc(C)c(O)c(Br)c2)c2ccccc2S(=O)(=O)O)C=C(Br)C1=O	.	.	.	.	.	41
COc1ccc(S(=O)(=O)Nc2ccc3c(c2)n(C)c(=O)n3C)cc1C	.	.	.	.	.	.
Cc1ccc2c(c1)N(C(=O)CCC(=O)N1CCOCC1)CC(C)O2 (configuration not stated)	.	/	.	.	.	.
Cc1onc(-c2ccccc2Cl)c1C(=O)N1CCCc2ccccc21	.	.	.	.	.	35
COc1ccc(C(=O)N[C@H]2COC(C)(C)O[C@H]2c2ccccc2)cc1	.	.	.	.	.	.
Cc1cc(C)c(N=C2CCCN2Cc2ccccc2)c(C#N)c1	40	.	.	.	.	.
COc1ccccc1NC(=O)c1ccccc1S(=O)(=O)c1ccc([N+](=O)[O-])cc1	.	.	.	.	.	.
CCCCCOC(=O)C1=C(C)Nc2ncnn2C1c1cccs1 (configuration not stated)	.	.	.	.	57	.
Cc1c(C(=O)N2CCc3ccccc3C2)oc2ccc(S(=O)(=O)N3CCCCCC3)cc12	.	.	42	.	.	.
O=C(C1CCC(CNS(=O)(=O)c2cccc3nsnc23)CC1)N1CC=C(c2ccccc2)CC1 (configuration not stated)	.	.	.	.	.	.
CCN(CC)c1ccc(/C=c2\sc3nc4ccccc4n3c2=O)c(O)c1	/	.	.	/	64	/
COc1ccccc1C(=O)Nc1nnc(-c2ccc3c(c2)CCCC3)o1	.	.	.	.	.	68
CC(=O)c1ccc(S(=O)(=O)NC2CCSc3ccccc32)cc1 (configuration not stated)	.	.	.	.	.	.
O=C(NCc1csc2ccccc12)Nc1cc(Cl)cc(Cl)c1	.	.	.	.	.	52
COC(=O)[C@@]12C[C@@H](CC(=O)N3CCCCC3)C(=O)N(Cc3ccccc3)C1=CCC(C)(C)C2	/	.	.	/	.	/
O=C(Nc1ccccc1N1CCCC1)c1ccc([N+](=O)[O-])o1	.	.	.	.	.	.
Cc1cccc(C)c1OCC(=O)Nc1cccc(-c2nnc(-c3ccccc3)o2)c1	.	.	.	.	.	.
COc1ccccc1OCC(=O)Nc1ccc(CSc2ccccc2)cc1C	30	.	.	.	.	.
CC(=O)c1ccc2c3c(cccc13)C(=O)N(c1c(C)nn(C)c1C)C2=O	.	.	.	.	.	67
O=C(CNC(=O)c1ccc2c(c1)OCO2)N/N=C(Br)/C=C/c1ccccc1	.	.	41	.	.	.
COc1ccc(OC)c(NC(=O)CS(=O)(=O)Cc2nc(-c3ccccc3C)oc2C)c1	.	/	.	.	.	72
COc1ccc2c(c1)[n+](=O)c(C(C)=O)c(C)n2[O-]	.	.	.	.	.	.
CC(Cc1ccc(O)c(O)c1)C(C)Cc1ccc(O)c(O)c1 (configuration not stated)	34	/	/	.	/	.
Cc1cc(NC(=O)CCC(=O)N(Cc2ccco2)C(C(=O)NC2CCCC2)c2ccc(F)cc2)no1 (configuration not stated)	.	.	.	.	.	46.9
O=C(Nc1ccccc1F)c1ccc([N+](=O)[O-])s1	.	.	.	.	.	38
Cc1cc(C)nc(NC(=NCCc2c[nH]c3ccccc23)NC(=O)Nc2ccc(Cl)c(Cl)c2)n1	.	.	.	.	.	.

High-throughput results as filed in PubChem BioAssay.
